ChEMBL document CHEMBL1127661, “Synthesis of 2-methyl-(Z)-4-(phenylimino)naphth[2,3-d]oxazol-9-one , a monoimine quinone with selective cytotoxicity toward cancer cells” (1994)

Key:
[1] = test system: BT-549; experiment: In vitro tumor cell growth inhibition was reported as the concentration that reduces BT-549 breast cancer cell growth to 50% of level at the start experiment.; format: functional; settings: Homo sapiens, read-out: Log LC50 (the source's name) (converted)
Summary of the method: (§1)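 Tested in the NCI in vitro anticancer screen, which covers about 60 human cell lines from eight solid-tumour types and leukaemia. Values were read from dose-response curves as log molar concentration. The endpoint is the concentration that reduces cell growth to 50% of the level at the start of the experiment (LC50).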

[2] = test system: Hs-578T; experiment: In vitro tumor cell growth inhibition was reported as the concentration that reduces HS 578T breast cancer cell growth to 50% of level at the start experiment.; format: functional; settings: Homo sapiens, read-out: Log LC50 (the source's name) (converted); summary of the method: as §1
[3] = test system: Tumor Cell line; experiment: In vitro inhibition of cell growth; format: functional, Homo sapiens
[4] = test system: Tumor Cell line; experiment: Concentration which reduces cell growth to level at the start of the experiment was reported as the mean graph medium for all the cell lines tested in vitro conditions; format: functional, Homo sapiens
Summary of the method: (§2)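 NCI in vitro screen covering about 60 human cell lines from eight solid tumour types and leukaemia. Results were derived from dose-response curves. TGI is the concentration that holds cell growth at the level present at the start of the experiment. Values are given as log molar concentration. The mean graph midpoint (MG-MID) is the average across all cell lines tested, with a range of TGI values.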

[5] = test system: M14; experiment: In vitro tumor cell growth inhibition was reported as the concentration that reduces M14 melanoma cell growth to 50% of level at the start experiment.; format: functional; settings: Homo sapiens, read-out: Log LC50 (the source's name) (converted); summary of the method: as §1
[6] = test system: MCF7; experiment: In vitro tumor cell growth inhibition was reported as the concentration that reduces MCF-7 breast cancer cell growth to level at the start experiment.; format: functional, Homo sapiens; summary of the method: as §2
[7] = test system: MCF7; experiment: In vitro tumor cell growth inhibition was reported as the concentration that reduces MCF-7 breast cancer cell growth to 50% of level at the start experiment.; format: functional; settings: Homo sapiens, read-out: Log LC50 (the source's name) (converted); summary of the method: as §1
[8] = test system: LOX IMVI; experiment: In vitro tumor cell growth inhibition was reported as the concentration that reduces LOXIMVI melanoma cell growth to level at the start experiment.; format: functional, Homo sapiens; summary of the method: as §2
[9] = test system: LOX IMVI; experiment: In vitro tumor cell growth inhibition was reported as the concentration that reduces LOXIMVI melanoma cell growth to 50% of level at the start experiment.; format: functional; settings: Homo sapiens, read-out: Log LC50 (the source's name) (converted); summary of the method: as §1
[10] = test system: MDA-MB-231; experiment: In vitro tumor cell growth inhibition was reported as the concentration that reduces MDA-MB-231/ATCC breast cancer cell growth to level at the start experiment.; format: functional, Homo sapiens; summary of the method: as §2
[11] = test system: MDA-MB-231; experiment: In vitro tumor cell growth inhibition was reported as the concentration that reduces MDA-MB-231/ATCC breast cancer cell growth to 50% of level at the start experiment..; format: functional; settings: Homo sapiens, read-out: Log LC50 (the source's name) (converted); summary of the method: as §1
[12] = test system: MDA-N; experiment: In vitro tumor cell growth inhibition was reported as the concentration that reduces MDA-N breast cancer cell growth to level at the start experiment.; format: functional, Homo sapiens; summary of the method: as §2
[13] = test system: MDA-N; experiment: In vitro tumor cell growth inhibition was reported as the concentration that reduces MDA-N breast cancer cell growth to 50% of level at the start experiment.; format: functional; settings: Homo sapiens, read-out: Log LC50 (the source's name) (converted); summary of the method: as §1
[14] = test system: MDA-MB-435; experiment: In vitro tumor cell growth inhibition was reported as the concentration that reduces MDA-MB-435 breast cancer cell growth to level at the start experiment.; format: functional, Homo sapiens; summary of the method: as §2
[15] = test system: MDA-MB-435; experiment: In vitro tumor cell growth inhibition was reported as the concentration that reduces MDA-MB-435 breast cancer cell growth to 50% of level at the start experiment.; format: functional; settings: Homo sapiens, read-out: Log LC50 (the source's name) (converted); summary of the method: as §1
[16] = test system: Malme-3M; experiment: In vitro tumor cell growth inhibition was reported as the concentration that reduces MALME-3M melanoma cell growth to level at the start experiment.; format: functional, Homo sapiens; summary of the method: as §2
[17] = test system: Malme-3M; experiment: In vitro tumor cell growth inhibition was reported as the concentration that reduces MALME-3M melanoma cell growth to 50% of level at the start experiment.; format: functional; settings: Homo sapiens, read-out: Log LC50 (the source's name) (converted); summary of the method: as §1
[18] = test system: SK-MEL-2; experiment: In vitro tumor cell growth inhibition was reported as the concentration that reduces SK-MEL-2 melanoma cell growth to 50% of level at the start experiment.; format: functional; settings: Homo sapiens, read-out: Log LC50 (the source's name) (converted); summary of the method: as §1
[19] = test system: SK-MEL-5; experiment: In vitro tumor cell growth inhibition was reported as the concentration that reduces SK-MEL-5 melanoma cell growth to level at the start experiment.; format: functional, Homo sapiens; summary of the method: as §2
[20] = test system: SK-MEL-5; experiment: In vitro tumor cell growth inhibition was reported as the concentration that reduces SK-MEL-5 melanoma cell growth to 50% of level at the start experiment.; format: functional; settings: Homo sapiens, read-out: Log LC50 (the source's name) (converted); summary of the method: as §1
[21] = test system: T47D; experiment: In vitro tumor cell growth inhibition was reported as the concentration that reduces T-47D breast cancer cell growth to level at the start experiment.; format: functional, Homo sapiens; summary of the method: as §2
[22] = test system: T47D; experiment: In vitro tumor cell growth inhibition was reported as the concentration that reduces T-47D breast cancer cell growth to 50% of level at the start experiment.; format: functional; settings: Homo sapiens, read-out: Log LC50 (the source's name) (converted); summary of the method: as §1
[23] = test system: BT-549; experiment: In vitro tumor cell growth inhibition was reported as the concentration that reduces BT-549 breast cancer cell growth to level at the start experiment.; format: functional, Homo sapiens; summary of the method: as §2
[24] = test system: Hs-578T; experiment: In vitro tumor cell growth inhibition was reported as the concentration that reduces HS 578T breast cancer cell growth to level at the start experiment.; format: functional, Homo sapiens; summary of the method: as §2
[25] = test system: M14; experiment: In vitro tumor cell growth inhibition was reported as the concentration that reduces M14 melanoma cell growth to level at the start experiment.; format: functional, Homo sapiens; summary of the method: as §2
[26] = test system: SK-MEL-2; experiment: In vitro tumor cell growth inhibition was reported as the concentration that reduces SK-MEL-2 melanoma cell growth to level at the start experiment.; format: functional, Homo sapiens; summary of the method: as §2

Question: Which CC50 [1] does the source give for `Cc1nc2c(o1)C(=O)c1ccccc1/C2=N/c1ccccc1` here?
Answer: The CC50 was 6.31 µM.

Question: What about the CC50 [2] of the same compound?
Answer: The CC50 was over 100 µM.

Question: What about the Range [3] of the same compound?
Answer: The Range was 2.02.

Question: What about the Log concentration [4] of the same compound?
Answer: Its Log concentration is -5.13.

Question: And the CC50 [5]?
Answer: The CC50 was 3.98 µM.

Question: What about the Log concentration [6] of the same compound?
Answer: Its Log concentration is -5.3.

Question: What about the CC50 [7] of the same compound?
Answer: The CC50 was over 100 µM.

Question: And the Log concentration [8]?
Answer: Its Log concentration is -5.6.

Question: What about the CC50 [9] of the same compound?
Answer: The CC50 was 6.31 µM.

Question: What about the Log concentration [10] of the same compound?
Answer: Its Log concentration is -4.7.

Question: What about the CC50 [11] of the same compound?
Answer: The CC50 was over 100 µM.

Question: And the Log concentration [12]?
Answer: Its Log concentration is -6.

Question: What about the CC50 [13] of the same compound?
Answer: The CC50 was 3.16 µM.

Question: What about the Log concentration [14] of the same compound?
Answer: Its Log concentration is -6.

Question: And the CC50 [15]?
Answer: The CC50 was 3.16 µM.

Question: And the Log concentration [16]?
Answer: Its Log concentration is -5.6.

Question: What about the CC50 [17] of the same compound?
Answer: The CC50 was 5.01 µM.

Question: What about the CC50 [18] of the same compound?
Answer: Its CC50 is 6.31 µM.

Question: And the Log concentration [19]?
Answer: Its Log concentration is -5.6.

Question: What about the CC50 [20] of the same compound?
Answer: The CC50 was 5.01 µM.

Question: And the Log concentration [21]?
Answer: The Log concentration was -5.1.

Question: And the CC50 [22]?
Answer: Its CC50 is over 100 µM.

Question: And the Log concentration [23]?
Answer: The Log concentration was -5.5.

Question: What about the Log concentration [24] of the same compound?
Answer: Its Log concentration is -5.3.

Question: And the Log concentration [25]?
Answer: The Log concentration was -5.9.

Question: And the Log concentration [26]?
Answer: The Log concentration was -5.6.

Question: Which Range [3] does the source give for `Cc1nc2c(o1)/C(=N\c1ccccc1)c1ccccc1C2=O` here?
Answer: Its Range is 1.44.

Question: And the Log concentration [4]?
Answer: Its Log concentration is -4.62.

Question: For `Cc1nc2c(o1)/C(=N\c1ccccc1)c1ccccc1/C2=N/c1ccccc1`, which Range [3] is on record?
Answer: The Range was 0.49.

Question: And the Log concentration [4]?
Answer: The Log concentration was -4.02.
